The subject of one data set is Liver. As to the kind of experiment: Biodistribution in liver of Sprague-Dawley rat at 50 to 350 uCi, iv. In kind it is ADME, organism-based. The conditions noted are these: in vivo.
Another data set concerns Blood. As to the kind of experiment: Biodistribution in blood of Sprague-Dawley rat at 50 to 350 uCi, iv. In kind it is ADME, organism-based. To be noted: in vivo.
The next data set relates to Adrenal medulla. As to the kind of experiment: Biodistribution in adrenal medulla of Sprague-Dawley rat at 50 to 350 uCi, iv. In kind it is ADME, organism-based. To be noted: in vivo.
For the next data set, the system named is Heart. As to the kind of experiment: Neuronal drug uptake rate in isolated Sprague-Dawley rat heart. In kind it is ADME, tissue-based. The method, boiled down: (§1)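 Isolated working rat heart perfused with Krebs-Henseleit bicarbonate buffer plus 5 mM glucose, gassed 95% O₂/5% CO₂, with 54 μM corticosterone to block uptake-2. After 30 min stabilization, 10 min constant infusion of ¹¹C tracer (2.0-12.0 μCi/mL perfusate), then 120 min washout. Whole-heart activity read by coincidence CsF detectors and converted to apparent distribution volume. K_up (mL/min/g wet) taken as the linear slope of the 1-4 min infusion data. Clearance half-time (hr) from multi-exponential fit of the washout phase.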

Data set [1] in a line: Drug clearance rate in isolated Sprague-Dawley rat heart. In kind it is ADME, tissue-based. A digest of the protocol:
as §1

For a further data set, the system named is Spleen. Description: Biodistribution in spleen of Sprague-Dawley rat at 50 to 350 uCi, iv. In kind it is ADME, organism-based. The conditions noted are these: in vivo.
Data set [2] in a line: Biodistribution in left ventricle of Sprague-Dawley rat at 50 to 350 uCi, iv. In kind it is ADME, organism-based, Heart left ventricle. To be noted: in vivo.
Another data set relates to Muscle tissue. Description: Biodistribution in muscle of Sprague-Dawley rat at 50 to 350 uCi, iv. In kind it is ADME, organism-based. To be noted: in vivo.
A further data set concerns Lung. As to the kind of experiment: Biodistribution in lung of Sprague-Dawley rat at 50 to 350 uCi, iv. In kind it is ADME, organism-based. To be noted: in vivo.
Data set [3] can be described thus: Ratio of drug level in heart to blood in macaque rhesus monkey at 5.4 mCi, iv. In kind it is ADME, organism-based, Macaca mulatta. The method, boiled down:
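Rhesus monkey PET: 5.4 mCi of the [¹¹C] tracer, given as an intravenous bolus via catheter to a 5.3 kg animal. Images were reconstructed by OSEM/3D-MAP, and tissue ratios were taken from the dynamic myocardial kinetics.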

Data set [4] deals with PC-12. As to the kind of experiment: Drug uptake in tumor of rat PC12 cells xenografted BALB/c nu/nu mouse at 0.34 mCi within 10 mins. The conditions noted are these: in vivo.
In data set [5] the test system is PC-12. Description: Drug uptake in heart of rat PC12 cells xenografted BALB/c nu/nu mouse at 0.34 mCi at 60 mins. To be noted: in vivo, 1 h.
For data set [6], the system named is Rhesus monkey. Description: Ratio of drug level in heart to liver in macaque rhesus monkey at 4.9 mCi, iv. In kind it is ADME, organism-based, Macaca mulatta. The conditions noted are these: in vivo.
The nature of data set [7]: Ratio of drug level in heart to blood in macaque rhesus monkey at 4.8 mCi, iv. In kind it is ADME, organism-based, Macaca mulatta.
The test system of data set [8] is Rhesus monkey. As to the kind of experiment: Ratio of drug level in heart to liver in macaque rhesus monkey at 4.8 mCi, iv. In kind it is ADME, organism-based, Macaca mulatta. To be noted: in vivo.

Where only a bound is given, the exact number is not on record here.

As to `N=[11C](N)NCCc1ccc(F)c(O)c1`, the Drug uptake in the data set with Liver was found to be 1.22 % ID/g; in the data set with Blood, 0.08 % ID/g; in the data set on Adrenal medulla, 0.56 % ID/g; in the data set with Spleen, 0.52 % ID/g; in data set [2], 1.77 % ID/g; in the data set on Muscle tissue, 0.07 % ID/g. Also, the Drug uptake with Lung is 0.56 % ID/g. Moreover, in the data set on Heart, the Kup worked out at 0.72 mL/min/g. For the same compound, the half-life (usually the time needed for the level to fall by half in the phase considered) in data set [1] is greater than 73 h.
Regarding `N=[11C](N)NCCc1cccc(I)c1`, the Kup in the data set with Heart worked out at 1.1 mL/min/g. In [1], the half-life is 2.4 h.
In the case of `N=[11C](N)NCCc1cc(O)ccc1F`, the Drug uptake stood at 0.92 % ID/g in the data set with Liver; 0.07 % ID/g with Blood; 0.46 % ID/g in the data set on Adrenal medulla; 0.43 % ID/g in the data set with Spleen; 1.01 % ID/g in data set [2]; 0.06 % ID/g with Muscle tissue. Besides, the Drug uptake with Lung was determined as 0.34 % ID/g. The same compound returned a Kup in the data set with Heart of 0.49 mL/min/g. Besides, the half-life in data set [1] is greater than 20 h.
In the data set on Heart, `N=[11C](N)NCCc1ccccc1F` gave a Kup of 1.76 mL/min/g. In [1], this compound showed a half-life of 2.3 h.
Regarding `C[C@H](N[11CH3])[C@H](O)c1cccc(O)c1`, the results for the Drug uptake with Blood, with Muscle tissue and with Lung were 0.08 % ID/g, 0.17 % ID/g and 0.4 % ID/g, respectively. In addition, the partition ratio (Kp) – broadly, the ratio of the level in a tissue or fluid to that in plasma or blood – in [3] stood at 4.5.
With `N=[11C](N)NCCc1ccc(O)cc1`, the Drug uptake is 0.84 % ID/g in the data set with Liver; 0.16 % ID/g in the data set on Blood; 1.17 % ID/g in the data set on Adrenal medulla; 0.97 % ID/g in the data set with Spleen; 3.3 % ID/g in data set [2]; 29 % ID/g in the data set on PC-12 [4]. Further, the Drug uptake was determined as 0.14 % ID/g in the data set with Muscle tissue, 17 % ID/g with PC-12 [5] and 0.68 % ID/g in the data set on Lung. In the data set with Heart, this compound returned a Kup of 1.64 mL/min/g. In [1], this compound registered a half-life greater than 45 h.
Regarding `N=[11C](N)NCCc1cccc(F)c1`, the Kup in the data set with Heart is 0.24 mL/min/g. In data set [1], this compound gave a half-life of 1.9 h.
In the same order, the values of `N=[11C](N)NCCc1ccc(F)cc1` are 0.63 mL/min/g and 4.4 h.
In the case of `N=[11C](N)NC[C@H](O)c1ccccc1`, the Drug uptake was determined as 3.91 % ID/g in the data set with Liver; 0.09 % ID/g with Blood; 0.53 % ID/g in the data set on Adrenal medulla; 0.88 % ID/g in the data set with Spleen; 1.91 % ID/g in data set [2]; 0.1 % ID/g in the data set with Muscle tissue. Also, the Drug uptake in the data set with Lung is on record as 0.86 % ID/g. In the data set with Heart, this compound displayed a Kup of 0.42 mL/min/g. Besides, the half-life in data set [1] was 22 h.
As to `N=[11C](N)NCC(O)c1cccc(O)c1` (centres undefined), the Drug uptake with Liver came to 2.71 % ID/g; with Blood, 0.14 % ID/g; with Adrenal medulla it was 0.36 % ID/g; in the data set on Spleen, 0.63 % ID/g; in [2] it was 1.17 % ID/g; in the data set on Muscle tissue, 0.07 % ID/g. This compound displayed a Drug uptake with Lung of 0.75 % ID/g. Besides, in the data set with Heart, the Kup worked out at 0.3 mL/min/g. In [1], this compound returned a half-life greater than 152 h. Besides, in the data set on Rhesus monkey [6], the Ratio is 0.6.
Turning to `N=[11C](N)NCCc1cccc(O)c1`, the Drug uptake was determined as 0.89 % ID/g with Liver; 0.07 % ID/g in the data set with Blood; 0.88 % ID/g with Adrenal medulla; 0.63 % ID/g with Spleen; 2.28 % ID/g in [2]; 0.07 % ID/g with Muscle tissue. This compound registered a Drug uptake in the data set on Lung of 0.74 % ID/g. In the data set with Heart, this compound registered a Kup of 1.96 mL/min/g. The compound also came in with a half-life in data set [1] greater than 102 h. Also, the Kp in [7] was determined as 4.7. Moreover, the Ratio with Rhesus monkey [8] came to 4.4.
For the compound `N=[11C](N)NCCc1ccc(I)cc1`, the Kup in the data set with Heart worked out at 0.56 mL/min/g. Also, in [1], the half-life was 1.9 h.
In the data set with Heart, `COc1ccc(CCN[11C](=N)N)cc1` had a Kup of 0.73 mL/min/g. The compound also had a half-life in data set [1] of 2.3 h.
As for `[11CH3]NC[C@H](O)c1ccc(O)c(O)c1` [[11C]EPINEPHRINE], the Drug uptake in the data set on Liver is 1.95 % ID/g; with Blood it was 0.13 % ID/g; with Adrenal medulla it was 0.61 % ID/g; in the data set on Spleen it was 0.64 % ID/g; in data set [2], 2.14 % ID/g; with Muscle tissue, 0.22 % ID/g. Also, the Drug uptake with Lung is 0.39 % ID/g.
In the data set with Heart, `N=[11C](N)NCCc1ccccc1` [[11C]PHENETHYLGUANIDINE] yielded a Kup of 1.56 mL/min/g. The compound further showed a half-life in [1] of 3.3 h.

The record behind these values is ChEMBL document CHEMBL1147152, “Radiolabeled phenethylguanidines: novel imaging agents for cardiac sympathetic neurons and adrenergic tumors” (J Med Chem, 2007).
